# Residues, ends and D or L forms follow the SMILES beside them. *: point of attachment. AMC = Cc1cc(=O)oc2cc(N*)ccc12; Cbz = O=C(OCc1ccccc1)*
# Experiments:
# DUBs in HeLa lysates = assay: DUB-mediated hydrolysis of peptide reporters in HeLa lysates; assay type: biochemical; settings: for V/K value (Vmax/Km): HeLa lysates 4 mg/mL, DMSO curves, Michaelis-Menten parameters
# Outline: (§1)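 Lysates (4 mg/mL protein, by NanoDrop) came from M-PER extraction of PBS-washed HeLa or OPM2 cells, clarified at 14,000 × g. Lysates were pre-treated 1 h with 20 or 50 μM PR-619 or DMSO, in 50 mM HEPES pH 7.4, 150 mM NaCl, 2 mM DTT, 0.02% Tween-20. Released AFC or AMC was read every 30 min for 6 h at 30°C. Rates were calibrated, and Km and vmax came from Michaelis-Menten fits.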
# [1] = test system: DUBs in intact HeLa cells; assay: Enzyme-substrate kinetics in intact HeLa cells; assay type: cell-based
# [2] = test system: DUBs in intact OPM2 cells; assay: Direct visualization of DUB activity in intact OPM2 cells; assay type: cell-based; settings: 50 μM peptide, 120 minutes, 37°C, DAPI filter
# DUBs in OPM2 lysates = assay: DUB-mediated hydrolysis of peptide reporters in OPM2 lysates; assay type: biochemical
# Outline: as §1
# [3] = cited from earlier work
# intact cells = settings: cited from earlier work
molecule,measurement,setting,value
"Cc1cc(=O)oc2cc(NC(=O)CNC(=O)CNC(=O)[C@H](CCCNC(=N)N)NC(=O)[C@H](CC(C)C)NC(=O)OCc3ccccc3)ccc12 [Peptide 3, Z-Leu-Arg-Gly-Gly-AMC] (Cbz-LRGG-{AMC})",V/K value (Vmax/Km),DUBs in HeLa lysates,0.00021 min⁻¹
same,Reaction rates in intact cells,[1]; intact HeLa cells incubated with varying peptide concentrations for 6 h,not significantly different from zero
same,Intracellular fluorescence signal from DUB-mediated hydrolysis,[2],did not produce a detectable signal
N#CSc1cc(SC#N)c(N)nc1N [PR-619],Inhibition of DUB activity (residual activity),"DUBs in HeLa lysates; lysates treated with 50 μM PR-619, pre-treatment 1 h, HeLa lysates",incomplete inhibition
same,Inhibition of DUB activity (residual activity),"DUBs in OPM2 lysates; lysates treated with 50 μM PR-619, pre-treatment 1 h, OPM2 lysates",incomplete inhibition
Ac-RWVRVpGO(FAM)WIRQ-LRGG-AFC [Peptide 1],V/K value (Vmax/Km),DUBs in HeLa lysates,0.00212 min⁻¹
same,"Uninhibited reaction rates in OPM2 lysates, comparison","DUBs in OPM2 lysates; OPM2 lysates 4 mg/mL, no inhibitor, p<10^−4",significantly higher than Peptide 3
same,"Si,max, intracellular saturation concentration (model)","[1]; calculated from a, b, c, d, nintact with Eq. 7, HeLa cells",1.28 µM
same,"S0,50, external solution concentration at half-saturation level (model)","[1]; calculated from a, b, c, d, nintact with Eq. 8, HeLa cells",55.1 µM
same,nintact (Hill coefficient),"[1]; intact HeLa cells, Hill model fit",6.8
same,(V/K) intact,"[1]; intact HeLa cells, from Hill parameters, unit not given",1.38*10^−5
same,Intracellular fluorescence signal from DUB-mediated hydrolysis,[2],showed an increase in intracellular fluorescence
RWVRVpGRWIRQ [RWRWR],half-life in HeLa lysates,[3],7 h
same,Incubation time sufficient to deliver the CPP into intact cells,intact cells,10 min
same,Time to penetrate intact cells,intact cells,≤ 10 min
Ac-RWVRVpGO(FAM)WIRQ-LVLRLRGG-AFC [Peptide 2],Effect of DUB inhibition (PR-619) on rate data of the reporter,"DUBs in HeLa lysates; HeLa lysates pre-treated 1 h with 0, 20, 50 μM PR-619",did not result in a significant effect

# From publication PMC7442178 (Biochemical engineering journal, 2019)
